Results reported in ChEMBL document CHEMBL5634197, “Structural Evaluations of a Selective Human STINGA230 Agonist and Its Use in Macrophage Immunotherapies” (ACS Med Chem Lett, 2024).
Activity calls are given as the source filed them. No cut-off for these calls is given here.

Key:
[1] = Agonist activity at N-terminal his/SUMO tagged STING A230 in human THP-1 cells transfected with ISRE reporter assessed as increase in cGAMP-induced ISRE activation incubated for 48 hrs by luminescence based analysis; format: cell-based
THP-1 [2] = assay: Upregulation of MX1 expression in human THP-1 cells at 50 uM measured after 6 hrs by RT-qPCR analysis; format: functional, cell-based
In short: (§1)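 THP-1 cells, which carry homozygous STING HAQ, were treated for 6 h with vehicle or the agonist at 50 μM. Cells were then harvested, and MX1 and OAS1 expression was measured by RT-qPCR.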

Macrophage [3] = assay: Upregulation of IRF7 expression in human Primary macrophage measured after 6 hrs by RT-qPCR analysis; format: functional, cell-based
In short: (§2)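 CD14+ monocytes from 3 healthy donors with STING G230 alleles were differentiated into macrophages with M-CSF. Cells were transduced with FG12-EF1p-EGFRt-p2A-STINGA230 lentivirus, mock-transduced or left untransduced. Three days after transduction they were stimulated for 6 h with DMSO vehicle or the agonist, and MX1 and IRF7 expression was measured by RT-qPCR.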

PBMC = assay: Induction of MX1 gene expression in human PBMC cells harbouring STING A230 allele at 50 uM measured after 6 hrs by RT-qPCR analysis; format: functional, cell-based
In short: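 Primary PBMCs from 15 independent healthy donors were exposed to 50 μM agonist for 6 h. The 2′,3′-cGAMP comparator was given at 1 μg/mL. Cells were then harvested, and MX1 expression was measured by RT-qPCR. Values come from the donor carrying the STINGA230 allele.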

Macrophage [4] = assay: Upregulation of MX1 expression in human Primary macrophage measured after 6 hrs by RT-qPCR analysis; format: functional, cell-based; in short: as §2
[5] = Upregulation of MX1 expression in human Primary macrophage transduced with lentivirus FG12-EFlp-EGFRt-p2A-STING A230 assessed as fold change measured after 6 hrs by RT-qPCR analysis; format: functional; in short: as §2
THP-1 [6] = assay: Upregulation of OAS1 expression in human THP-1 cells at 50 uM measured after 6 hrs by RT-qPCR analysis; format: functional, cell-based; in short: as §1
[7] = Upregulation of IRF7 expression in human Primary macrophage transduced with lentivirus FG12-EFlp-EGFRt-p2A-STING A230 assessed as fold change measured after 6 hrs by RT-qPCR analysis; format: functional; in short: as §2
[8] = Homo sapiens, THP-1, 48 h, read-out: EC50

| Compound | EC50 ([1]; thp-1) | also measured |
| --- | --- | --- |
| COC(=O)CSc1nnc2c3c4c(sc3ncn12)CCC4 | – | EC50 [1, 8]: 7.3 µM |
| CCc1cc2c(ncn3c(SCC(=O)OC)nnc23)s1 | – | EC50 [1, 8]: 6.9 µM |
| COC(=O)CCc1nnc2c3c(C)c(C)sc3ncn12 | Not Active | – |
| COC(=O)CSc1nnc2c3c(C)c(Br)sc3ncn12 | – | EC50 [1, 8]: 11.4 µM |
| COC(=O)CSc1nnc2c3c(C)c(C)sc3ccn12 | Not Active | – |
| COC(=O)CSc1nnc2c3c4c(sc3ncn12)CCCC4 | Not Active | – |
| COC(=O)Cc1nnc2c3c(C)c(C)sc3ncn12 | Not Active | – |
| Cc1sc2ncn3c(SCC(=O)OC(C)C)nnc3c2c1C | – | EC50 [1, 8]: 13.4 µM |
| CCOC(=O)CSc1nnc2c3c(C)c(C)sc3ncn12 | – | EC50 [1, 8]: 8.8 µM |
| COC(=O)COc1nnc2c3c(C)c(C)sc3ncn12 | Not Active | – |
| COC(=O)CSc1nnc2c3c(C)c(C)sc3ncn12 | – | Activity (THP-1 [2]): Active; Activity (Macrophage [3]): inactive; Activity (PBMC): Active; Activity (Macrophage [4]): inactive; fold change (FC) [5]: 10; Activity (THP-1 [6]): Active; EC50 [1, 8]: 5.71 µM; fold change (FC) [7]: 5 |
| COC(=O)CSc1nnc2c3c(C)c(C)oc3ncn12 | Not Active | – |
| COC(=O)CSc1nnc2c3c(C)c(C)sc3nc(C)n12 | Not Active | – |
| Cc1sc2ncn3c(SC4CCOC4=O)nnc3c2c1C (configuration not stated) | Not Active | – |
| COCc1sc2ncn3c(SCC(=O)OC)nnc3c2c1C | – | EC50 [1, 8]: 23.2 µM |
| Cc1sc2ncn3c(SCC(=O)OC(C)(C)C)nnc3c2c1C | Not Active | – |
| COC(=O)CNC(=O)n1cnc2sc(C)c(C)c2c1=O | Not Active | – |

The next lines start with results.

| EC50 ([1]; thp-1) | Compound | also measured |
| --- | --- | --- |
| Not Active | COC(=O)C[S+]([O-])c1nnc2c3c(C)c(C)sc3ncn12 (configuration not stated) | – |
| Not Active | COC(=O)CSc1ncc2c3c(C)c(C)sc3ncn12 | – |
| Not Active | Cc1sc2ncn3c(Sc4nnn[nH]4)nnc3c2c1C | – |
| Not Active | COC(=O)CSc1nnc2c3cc(OC)c(OC)cc3ncn12 | – |
| Not Active | COC(=O)CSc1nnc2c3ccsc3ncn12 | – |
| Not Active | COC(=O)CSc1nnc2c3c(C)c(C)n(C)c3ncn12 | – |
| Not Active | COCc1c(C)sc2ncn3c(SCC(=O)OC)nnc3c12 | – |
| Not Active | COC(=O)CCSc1nnc2c3c(C)c(C)sc3ncn12 | – |
